Rows were chosen to be rich in hits. Some 2.6% of all compounds tested hit in one or more screens of this group.
E coli RNAP – blocks E. coli RNA polymerase transcription; inhibition, %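 (tested at 10 µM)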; 0.2% of 62,000 active; P0A8V2; fluorescence transcription assay; AID 559; in the data active = inhibition above about 20%;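 also: 0% = enzyme without compound and 100% = no enzyme blank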
HTR1A agonist – activates the human 5-HT1a serotonin receptor | P08908 | CHO 5-HT1a Ga15 NFAT-bla reporter, FRET ratio; 0% basal, 100% maximal reference agonist | activation, % at 10 µM | 0.56% of 65,000 active;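 active = activation above the screen-wide mean activation plus 3 SD, cut at about 19% in these data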;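 also: 0% = DMSO wells and 100% = 5-CT at EC100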
S1P3 ag – agonists of human S1P3 receptor. Q99500. S1P3 NFAT-BLA reporter cells, agonism, FRET ratio; relative to 1 µM S1P, basal subtracted. activation, % at 4.5 µM. 0.1% of 60,000 active. AID 373;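 active = activation above the screen-wide mean plus 3 SD, cut at about 4.5% in these data, passing the limit was not always enough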
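Measure – % activation relative to 1 µM S1P (100%), per plate · System – stable CHO line with human S1P3, Gα16, NFAT-BLA reporter · Timing – cells plated overnight, compound 4 h 37 °C, substrate 2 h RT · Technique – fluorescent BLA substrate, ex 405 nm, em 460/535 nm ratio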
5HT1E ag – activates the human 5-HT1E serotonin receptor; CHO 5-HT1E Ga15 NFAT-bla reporter, FRET; 0% DMSO wells, 100% control agonist wells; P28566; 0.69% of 65,000 active; activation, % at 6 µM; AID 574;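 active = activation above a set limit, the screen-wide mean activation plus 3 SD, cut at about 8.5% in these data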;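 also: 100% = positive control agonist at 1 µM giving full maximal response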
Target sequence (P28566 whole entry, looked up): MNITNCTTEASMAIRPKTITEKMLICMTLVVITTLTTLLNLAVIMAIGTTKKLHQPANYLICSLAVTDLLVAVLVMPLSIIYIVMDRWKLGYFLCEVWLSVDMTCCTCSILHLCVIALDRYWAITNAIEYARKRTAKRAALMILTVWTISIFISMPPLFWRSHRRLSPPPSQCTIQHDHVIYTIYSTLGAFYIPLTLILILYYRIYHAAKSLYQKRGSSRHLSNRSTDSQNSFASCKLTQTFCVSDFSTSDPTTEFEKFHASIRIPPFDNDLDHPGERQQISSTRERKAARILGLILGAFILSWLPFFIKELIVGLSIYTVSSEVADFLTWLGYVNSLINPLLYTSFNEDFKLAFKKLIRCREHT
HTR1E antagonist – antagonists of human 5-HT1E serotonin receptor; inhibition, % at 6 µM; P28566; CHO 5-HT1E Ga15 NFAT-bla reporter, FRET, antagonist; AID 571; 0.99% of 65,000 active;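 active = inhibition above a set limit, the mean inhibition across every tested compound plus 3 SD, cut at about 29% in these data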;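 also: signal is the 460 over 535 nm emission ratio of beta-lactamase substrate; 0% = agonist plus DMSO wells and 100% = wells without agonist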
5HT1a antag – 5-HT1a (human) receptor antagonism | CHO 5-HT1a Ga15 NFAT-bla reporter, antagonist mode | P08908 | 0.68% of 62,000 active | inhibition, % at 10 µM;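 active = inhibition above the mean of all tested compounds plus 3 SD, cut at about 43% in these data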;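 also: receptor stimulated by 5-CT agonist at 100 nM near EC80; beta-lactamase reporter measured by ratiometric fluorescence of a cleavable substrate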
Numbers without * were called inactive; . = no result given.

SMILES	E coli RNAP	HTR1A agonist	S1P3 ag	5HT1E ag	HTR1E antagonist	5HT1a antag
CC(=O)c1c(C)n(CCCOC(C)C)c2ccc(O)cc12	6.2	4.0	0.4	0.6	-14.4	-7.8
COc1ccc(CN2CCN(c3ccccc3)CC2)c(C)c1C	3.1	0.6	-0.8	1.6	0.7	6.9
CCOc1cc(C2NCc3ccccc3-n3cccc32)ccc1O (stereo not drawn)	5.5	-0.4	0.4	0.2	-9.8	20.3
Cn1c(O)c(C=NCCOc2ccc(Cl)cc2)c(=O)n(C)c1=O	7.5	0.2	-1.4	0.7	30.1*	-19.2
CN(C)CCOC(=O)c1cn(Cc2ccccc2)c2ccccc12	4.9	1.6	-2.9	58.8*	16.2	.
O=c1c(C=NCCN2CCNCC2)c(O)n(C2CCCCC2)c(=O)n1C1CCCCC1	8.4	2.6	-1.4	0.4	-3.3	.
Nc1c(C(=O)NCCc2ccccc2)c2nc3ccccc3nc2n1CCN1CCOCC1	-7.8	15.9	7.7*	3.3	-3.0	-32.8
CC(C)N1CC=C(c2c[nH]c3ccccc23)CC1	0.2	22.7*	-1.4	46.3*	-1.2	13.6
CCOc1ccc(Cc2c(O)[nH]c(=O)[nH]c2=O)cc1	9.9	-0.7	-0.4	-0.9	-7.4	.
Cc1cccc(N2CCc3c2nc2ccccc2c3N)c1	1.0	-3.8	-2.1	-0.2	-0.9	15.8
COc1ccc(C(=O)C(C)(C)NO)cc1	2.1	-1.3	2.2	8.8*	10.8	-2.7
CCC(C)NC(=O)c1c(N)n(Cc2ccc3c(c2)OCO3)c2nc3ccccc3nc12 (stereo not drawn)	-2.9	121.6*	30.6*	30.4*	-38.7	-172.4
C1=C(c2c[nH]c3ccccc23)CCNC1	0.7	4.5	-0.5	91.5*	-13.3	16.2
CCOc1cccc(C2NCc3ccccc3-n3cccc32)c1O (stereo not drawn)	6.2	-0.3	0.3	15.3*	-4.0	0.9
O/N=C1/C(=C\c2ccccc2)N2CCC1CC2	7.1	-3.1	-0.5	-0.1	8.9	3.7
Cc1ccc(CN2CCN(C)CC2)c(C)c1	.	-2.6	-0.8	9.8*	-1.1	-15.7
CC(C)CCNC(=O)c1c(N)n(CC2CCCO2)c2nc3ccccc3nc12 (stereo not drawn)	2.6	35.3*	.	9.7*	-1.9	-18.1
Cc1cc(OC(=O)c2ccco2)c2c3c(c(=O)oc2c1)CCC3	8.2	-0.7	-0.8	0.2	32.5*	-6.4
CNCCc1c[nH]c2ccccc12	-0.5	27.7*	-2.4	103.7*	-17.3	.
COc1ccc(CCNC(=O)c2c(N)n(CCN3CCOCC3)c3nc4ccccc4nc23)cc1	-19.8	10.5	2.0	5.3	-1.7	-33.5
CCCNc1oc(-c2cccc3ccccc23)nc1C#N	-18.1	58.3*	2.1	5.7	8.3	-12.8
Cn1ncnc2c(=O)n(C)c(=O)nc1-2	1.3	6.7	-2.5	4.5	101.0*	85.4*
COc1ccc(C(=O)C(Cc2ccccc2)N(C)C)cc1 (stereo not drawn)	5.0	-0.6	-0.1	-0.7	1.3	2.9
O=C(O)Cn1cc(C(=O)c2ccccc2)c2ccccc21	4.5	-2.4	-0.5	-0.2	-2.8	-3.6
CCN1CCN(Cc2ccc(C)cc2C)CC1	.	-1.3	-1.6	4.1	-2.9	-6.7
SMILES	E coli RNAP	HTR1A agonist	S1P3 ag	5HT1E ag	HTR1E antagonist	5HT1a antag
CCCCCCn1c(=O)c(C(=O)Nc2c(C)n(C)n(-c3ccccc3)c2=O)c(O)c2ccccc21	3.6	83.6*	-0.4	-0.5	-4.5	-19.6
CCCCn1c(O)c(C(CC)=NCCCN(C)C)c(=O)[nH]c1=O	21.2*	0.8	-0.4	0.1	-5.6	-4.5
C=CCOC(=O)COc1cc(C)cc2oc(=O)c3c(c12)CCC3	1.8	-1.2	-0.6	-0.5	-2.9	2.3
NC(=O)CN1C2CCC1CC(NC(=O)C1CC1)C2 (stereo not drawn)	4.6	-0.1	0.2	-0.5	-4.8	-8.9
O=C(NC1(C(F)(F)F)Oc2ccc(Cl)cc2O1)N1CCC2(CC1)OCCO2 (stereo not drawn)	22.5*	-3.4	.	0.2	-2.9	4.4
CCCCn1c(O)c(C(C)=NCCCN(C)C)c(=O)[nH]c1=O	-3.5	-3.3	-0.8	-0.8	2.7	-4.9
O=c1c2ccccc2nc(CN2CCCCCC2)n1-c1ccc(F)cc1	7.5	1.4	-1.0	0.1	-17.9	3.9
NCCc1c[nH]c2ccc(F)cc12	-0.7	42.9*	0.0	81.7*	-6.0	3.3
CCCCOCCCn1c(N)c(C(=O)OC(C)COC)c2nc3ccccc3nc21 (stereo not drawn)	-45.1	4.8	-1.6	10.5*	13.7	.
COc1ccc2[nH]c(C)c(CCN3CCC(=O)C(C)C3C)c2c1 (stereo not drawn)	-2.1	0.0	22.2	2.3	-3.0	-4.7
Cn1c(O)c(C=NCCN2CCN(C(=O)c3ccccc3)CC2)c(=O)n(C)c1=O	0.1	-3.4	-1.0	1.0	-3.6	-11.0
O=C(NC1(C(F)(F)F)Oc2ccccc2O1)N1CCC2(CC1)OCCO2	.	-0.9	.	-0.7	-0.9	16.7
CCC(C)NC(=O)c1c(N)n(CC2CCCO2)c2nc3ccccc3nc12 (stereo not drawn)	-5.8	26.5*	2.4	8.3	-0.2	-7.4
CCCCCCN=C(C)c1c(O)n(CCCC)c(=O)[nH]c1=O	-1.1	-1.2	-1.7	2.4	-2.2	-14.4
O=C(c1ccc2c(c1)OCO2)N1CCC2(CC1)OCCO2	-5.4	-2.4	-1.0	-1.3	-2.9	-3.2

Assay outcomes as filed in PubChem BioAssay.
